Format in all cases: functional
Test [1] is filed under the species Homo sapiens. Briefly: In vitro inhibition of collagen-induced platelet aggregation in human platelet-rich plasma (PRP). The gist of the method: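 Citrated human blood spun at 200g, 10 min, 10 °C to give PRP. A further spin at 2000g, 10 min, 10 °C gave PPP, used to adjust the platelet count to 3×10^5/mm³. Collagen triggered aggregation. Approximate IC50 was read from 1/2 log steps of drug concentration. Flurbiprofen served as internal standard for day-to-day variation in platelet sensitivity.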

For test [2], the species on record is Homo sapiens. Briefly: Potency relative to flurbiprofen in inhibiting collagen-induced platelet aggregation in human platelet-rich plasma (PRP). The procedure, abridged:
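Ratio of activity to flurbiprofen, the internal standard run alongside each day. The IC50 was approximate, from 1/2 log concentration intervals, for collagen-induced aggregation in human PRP. PRP came from citrated blood (200g, 10 min, 10 °C), with platelets adjusted to 3×10^5/mm³ using autologous PPP (2000g, 10 min, 10 °C).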

The species named for test [3] is Homo sapiens. Kind of test: Percent inhibition of collagen-induced Platelet aggregation in human platelet-rich plasma (PRP) at a concentration of 0.001 ug/mL.
For test [4], the species on record is Homo sapiens. Kind of test: Percent inhibition of collagen-induced Platelet aggregation in human platelet-rich plasma (PRP) at a concentration of 0.01 ug/mL.
For test [5], the species on record is Homo sapiens. Briefly: Percent inhibition of collagen-induced Platelet aggregation in human platelet-rich plasma (PRP) at a concentration of 0.032 ug/mL.

In ChEMBL document CHEMBL1122973, “Synthesis and platelet aggregation inhibitory activity of 4,5-bis(substituted)-1,2,3-thiadiazoles” (J Med Chem, 1985) one finds IC50, Relative potency and inhibition data, which are given here for 18 compounds.

Each structure is given as a SMILES string. Converted amounts (≈) assume the structure as drawn.

With `Cl.Cl.Nc1ccc(-c2nnsc2-c2ccc(N)cc2)cc1`, it took 3.2 µg/mL to reach half-maximal inhibition in test [1] (IC50). The compound further displayed a Relative potency in test [2] of 0.03.
For `CN(C)c1ccc(-c2nnsc2-c2ccc(N(C)C)cc2)cc1` the same measures were 0.01 µg/mL (≈ 0.0308 µM) and 10.
For `COc1ccc(-c2snnc2-c2ccc(OC)cc2OC)cc1` the same measures were 0.032 µg/mL (≈ 0.0974 µM) and 3.1.
For `Oc1ccc(-c2nnsc2-c2ccc(O)cc2)cc1` the same measures were 3.2 µg/mL (≈ 11.8 µM) and 0.03.
The compound `c1ccc(-c2nnsc2-c2ccc3c(c2)OCO3)cc1` gave an IC50 in test [1] of 3.2 µg/mL (≈ 11.3 µM). In addition, in test [2], the Relative potency worked out at 0.03.
The corresponding values for `c1csc(-c2nnsc2-c2cccs2)c1` are 3.2 µg/mL (≈ 12.8 µM) and 0.03.
The corresponding values for `COc1ccc(-c2nnsc2-c2ccccc2)cc1` are 0.01 µg/mL (≈ 0.0373 µM) and 10.
The corresponding values for `COc1ccc(-c2snnc2-c2ccco2)cc1` are 0.032 µg/mL (≈ 0.124 µM) and 3.1.
Consider `COc1ccc(-c2csnn2)cc1`, for which it took 3.2 µg/mL (≈ 16.6 µM) to reach half-maximal inhibition in test [1] (IC50). In addition, the Relative potency in test [2] was found to be 0.03.
`COc1ccc(-c2snnc2-c2ccccc2)cc1` showed a concentration for half-maximal inhibition (IC50) in test [1] of 0.003 µg/mL (≈ 0.0112 µM). Besides, the inhibition at 0.001 µg/mL in test [3] was determined as 32.4%. Further, the inhibition at 0.01 µg/mL in test [4] turned out to be 56.8%. Also, testing at 0.032 µg/mL in test [5] gave an inhibition of 50%. In addition, the Relative potency in test [2] was determined as 31.3.
In test [1], `COc1ccc(-c2nnsc2-c2ccc(OC)cc2)cc1` returned an IC50 of 0.001 µg/mL (≈ 0.00335 µM). In test [3], this compound returned an inhibition at 0.001 µg/mL of 32.4%. In addition, the inhibition at 0.01 µg/mL in test [4] was 90%. The same compound displayed an inhibition at 0.032 µg/mL in test [5] of 55.4%. This compound returned a Relative potency in test [2] of 100.
For `CCNc1ccc(-c2nnsc2-c2ccc(NCC)cc2)cc1`, the half-maximal inhibitory concentration (IC50) in test [1] was determined as 3.2 µg/mL (≈ 9.86 µM). In test [2], this compound gave a Relative potency of 0.03.
As to `c1ccc(-c2csnn2)cc1`, the IC50 in test [1] is 3.2 µg/mL (≈ 19.7 µM). Moreover, the Relative potency in test [2] is 0.03.
For `COc1ccc(-c2snnc2-c2ccc(SC)cc2)cc1` the same measures were 0.032 µg/mL (≈ 0.102 µM) and 3.1.
For `COc1ccc(-c2nnsc2-c2cccs2)cc1` the same measures were 1 µg/mL (≈ 3.64 µM) and 0.1.
With `c1ccc(-c2nnsc2-c2ccccc2)cc1`, the concentration for half-maximal inhibition (IC50) in test [1] is 3.2 µg/mL (≈ 13.4 µM). In test [2], this compound registered a Relative potency of 0.03.
For `c1ccc(-c2cnns2)cc1` the same measures were 3.2 µg/mL (≈ 19.7 µM) and 0.03.
Regarding `CC(=O)Oc1ccccc1C(=O)O` [ASPIRIN], the Relative potency in test [2] is given as 0.01.

Broadly, the IC50 is the concentration needed to halve the response being measured. Broadly, the inhibition is the percentage by which the read-out fell short of the control. High values mean strong suppression, low ones little suppression.
